Each block holds one compound with its values, some of them ahead of it.
Columns and labels:
[1] = Stability in mouse plasma assessed as drug degradation; type: ADME, cell-free
[2] = Stability in mouse liver microsomes assessed as drug degradation; type: ADME, Microsome
[3] = Tmax in CD-1 mouse liver at 2.5 mg/kg, ip measured for 24 hrs by LC-MS/MS analysis; type: ADME, organism-based; details: in vivo
How it was run: (§1)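 Male CD1 mice (25–30 g), fasted ~4 h, given 2.5 mg/kg ip in 5% DMSO/95% normal saline. Brain, liver and kidney were taken at pre-dose, 0.5, 2, 4 and 24 h and homogenized in 5 volumes PBS. Homogenates got tolbutamide internal standard and acetonitrile protein precipitation. UPLC-MS/MS used MRM. Parameters came from noncompartmental analysis.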

[4] = Tmax in CD-1 mouse brain at 2.5 mg/kg, ip measured for 24 hrs by LC-MS/MS analysis; type: ADME, organism-based; details: in vivo; how it was run: as §1
WSU-HN30 = assay: Antiproliferative activity against human WSU-HN30 cells assessed as suppression of cell growth incubated for 24 to 72 hrs by CCK-8 assay; type: functional, cell-based; details: dose 10-300 µM, time 24-72 hrs
How it was run: (§2)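 Radiotherapy-resistant HNSCC lines were used: HN30 from pharynx SCC and HN31 from a lymph-node metastasis of the same patient. Cells in RPMI 1640 with 10% FBS were seeded at 3,000 per well and treated 24 h later with 10–300 μM (5 levels) for 24 or 72 h, with cisplatin as control. CCK-8 was read at OD450 after 2 h. Data are % survival, n = 3 independent experiments.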

[5] = AUC (0 to infinity) in CD-1 mouse brain at 2.5 mg/kg, ip measured for 24 hrs by LC-MS/MS analysis; type: ADME, organism-based; set-up: dose 2.5 mg/kg, time 24 hrs, route ip; details: in vivo; how it was run: as §1
[6] = Apparent half life in CD-1 mouse kidney at 2.5 mg/kg, ip measured for 24 hrs by LC-MS/MS analysis; type: ADME, organism-based; details: in vivo; how it was run: as §1
[7] = Antiproliferative activity against human WSU-HN30 cells assessed as inhibition of cell growth incubated for 72 hrs by CCK-8 assay; type: functional, cell-based; details: WSU-HN30, 72 h; how it was run: as §2
[8] = Cytotoxicity against human MCF-10A cells assessed as inhibition of cell growth incubated for 72 hrs by Hoechst 33342/propidium iodide staining based fluorescence analysis; type: toxicity; details: human, MCF-10A cells
[9] = Cmax in CD-1 mouse plasma at 2.5 mg/kg, iv measured for 24 hrs by LC-MS/MS analysis; type: ADME, organism-based; set-up: time 24 hrs, dose 2.5 mg/kg, route iv; details: in vivo
How it was run: (§3)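 Fasted (~4 h) male CD1 mice, n = 24 per route, received 2.5 mg/kg iv or ip in 5% DMSO/95% normal saline. Blood was drawn into K2EDTA at pre-dose, 0.083, 0.5, 1, 2, 4, 8 and 24 h, and plasma was separated. Samples were precipitated with acetonitrile, with tolbutamide as internal standard, then quantified by UPLC-MS/MS (MRM). Parameters came from noncompartmental analysis.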

[10] = Terminal half life in CD-1 mouse plasma at 2.5 mg/kg, iv measured for 24 hrs by LC-MS/MS analysis; type: ADME, organism-based; details: in vivo; how it was run: as §3
BNC3 = assay: Antiproliferative activity against human BNC3 cells assessed as suppression of cell growth incubated for 24 to 72 hrs by CCK-8 assay; type: functional, cell-based; details: dose 10-300 µM, time 24-72 hrs
How it was run: (§4)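 Primary patient-derived glioblastoma lines were grown in RPMI 1640 with 10% FBS. Cells were seeded at 3,000 per well and dosed 24 h later at 10, 50, 100, 200 and 300 μM for 24 or 72 h, with BiCNU as control. CCK-8 was added and OD450 read after 2 h at 37 °C. Data are % cell survival, from 3 independent replicates.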

[11] = Antiproliferative activity against human BNC3 cells assessed as inhibition of cell growth incubated for 72 hrs by CCK-8 assay; type: functional, cell-based; details: BNC3, 72 h; how it was run: as §4
[12] = Tmax in CD-1 mouse plasma at 2.5 mg/kg, iv measured for 24 hrs by LC-MS/MS analysis; type: ADME, organism-based; details: in vivo; how it was run: as §3
[13] = Cmax in CD-1 mouse plasma at 2.5 mg/kg, ip measured for 24 hrs by LC-MS/MS analysis; type: ADME, organism-based; set-up: dose 2.5 mg/kg, time 24 hrs, route ip; details: in vivo; how it was run: as §3
BNC6 = assay: Antiproliferative activity against human BNC6 cells assessed as suppression of cell growth incubated for 24 to 72 hrs by CCK-8 assay; type: functional, cell-based; details: dose 10-300 µM, time 24-72 hrs; how it was run: as §4
[14] = AUC (0 to infinity) in CD-1 mouse plasma at 2.5 mg/kg, iv measured for 24 hrs by LC-MS/MS analysis; type: ADME, organism-based; set-up: dose 2.5 mg/kg, time 24 hrs, route iv; how it was run: as §3
[15] = AUC (0 to infinity) in CD-1 mouse plasma at 2.5 mg/kg, ip measured for 24 hrs by LC-MS/MS analysis; type: ADME, organism-based; set-up: dose 2.5 mg/kg, time 24 hrs, route ip; how it was run: as §3
[16] = Bioavailability in CD-1 mouse plasma at 2.5 mg/kg, ip measured for 24 hrs by LC-MS/MS analysis; type: ADME, organism-based; details: in vivo; how it was run: as §3
[17] = Cmax in CD-1 mouse kidney at 2.5 mg/kg, ip measured for 24 hrs by LC-MS/MS analysis; type: ADME, organism-based; set-up: dose 2.5 mg/kg, time 24 hrs, route ip; details: in vivo; how it was run: as §1
[18] = Antiproliferative activity against human WSU-HN31 cells assessed as inhibition of cell growth incubated for 72 hrs by CCK-8 assay; type: functional, cell-based; details: WSU-HN31, 72 h; how it was run: as §2
[19] = Tmax in CD-1 mouse plasma at 2.5 mg/kg, ip measured for 24 hrs by LC-MS/MS analysis; type: ADME, organism-based; details: in vivo; how it was run: as §3
[20] = AUC (0 to infinity) in CD-1 mouse kidney at 2.5 mg/kg, ip measured for 24 hrs by LC-MS/MS analysis; type: ADME, organism-based; set-up: time 24 hrs, dose 2.5 mg/kg, route ip; details: in vivo; how it was run: as §1
[21] = Tmax in CD-1 mouse kidney at 2.5 mg/kg, ip measured for 24 hrs by LC-MS/MS analysis; type: ADME, organism-based; details: in vivo; how it was run: as §1
[22] = Volume of distribution in CD-1 mouse plasma at 2.5 mg/kg, iv measured for 24 hrs by LC-MS/MS analysis; type: ADME, organism-based; details: in vivo; how it was run: as §3
[23] = Cytotoxicity against human MCF-10A cells assessed as inhibition of cell growth incubated for 24 hrs by Hoechst 33342/propidium iodide staining based fluorescence analysis; type: toxicity; details: human, MCF-10A cells
[24] = Antiproliferative activity against human BNC6 cells assessed as inhibition of cell growth incubated for 72 hrs by CCK-8 assay; type: functional, cell-based; details: BNC6, 72 h; how it was run: as §4
[25] = Clearance in CD-1 mouse plasma at 2.5 mg/kg, iv measured for 24 hrs by LC-MS/MS analysis relative to hepatic blood flow; type: ADME, organism-based; details: in vivo; how it was run: as §3
WSU-HN31 = assay: Antiproliferative activity against human WSU-HN31 cells assessed as suppression of cell growth incubated for 24 to 72 hrs by CCK-8 assay; type: functional, cell-based; details: dose 10-300 µM, time 24-72 hrs; how it was run: as §2
[26] = Apparent half life in CD-1 mouse liver at 2.5 mg/kg, ip measured for 24 hrs by LC-MS/MS analysis; type: ADME, organism-based; details: in vivo; how it was run: as §1
[27] = AUC (0 to infinity) in CD-1 mouse liver at 2.5 mg/kg, ip measured for 24 hrs by LC-MS/MS analysis; type: ADME, organism-based; set-up: time 24 hrs, dose 2.5 mg/kg, route ip; details: in vivo; how it was run: as §1
[28] = Apparent half life in CD-1 mouse plasma at 2.5 mg/kg, ip measured for 24 hrs by LC-MS/MS analysis; type: ADME, organism-based; details: in vivo; how it was run: as §3
[29] = Cmax in CD-1 mouse liver at 2.5 mg/kg, ip measured for 24 hrs by LC-MS/MS analysis; type: ADME, organism-based; set-up: time 24 hrs, dose 2.5 mg/kg, route ip; details: in vivo; how it was run: as §1

- Stability [1]: Unstable
- Stability [2]: Unstable
Compound: NCc1ccc(F)cc1

- Tmax [3]: 60 min
- Tmax [4]: 30 min
- AUC [5]: 44 ng·h/g
- t1/2(app) [6]: 27.6 min
- Cmax [9]: 3016 ng/mL
- beta t1/2 [10]: 48 min
- Tmax [12]: 7.2 min
- Cmax [13]: 1543 ng/mL
- AUC(0-inf) [14]: 1460 ng·h/mL
- AUC(0-inf) [15]: 967 ng·h/mL
- F [16]: 66%
- Cmax [17]: 17681 ng/g
- Tmax [19]: 13.2 min
- AUC [20]: 21944 ng·h/g
- Tmax [21]: 30 min
- Vd [22]: 4.6 L/kg
- CL [25]: 31%
- t1/2(app) [26]: 25.8 min
- AUC [27]: 10596 ng·h/g
- t1/2(app) [28]: 25.8 min
- Cmax [29]: 7291 ng/g
Compound: C=C(C[C@H](N)C(=O)O)C(=O)NCc1ccc(F)cc1
- Activity (WSU-HN30): Dose-Dependent Effect
- IC50 [7]: 102 µM
- IC50 at 72 h [8]: > 1000 µM
- Activity (BNC3): Dose-Dependent Effect
- IC50 [11]: 169 µM
- Activity (BNC6): Dose-Dependent Effect
- IC50 [18]: 196 µM
- IC50 at 24 h [23]: > 1000 µM
- IC50 [24]: 189 µM
- Activity (WSU-HN31): Dose-Dependent Effect

— ChEMBL document CHEMBL5236662, “Synthesis and biological evaluation of tert-butyl ester and ethyl ester prodrugs of L-γ-methyleneglutamic acid amides for cancer” (Bioorg Med Chem, 2023)
